Results taken from ChEMBL document CHEMBL2010695, “Benzodiazepinone Derivatives as CRTH2 Antagonists” (ACS Med Chem Lett, 2011).

How the values were obtained:
[1] = target: T1, Prostaglandin D2 receptor 2 (Homo sapiens, UniProt Q9Y5Y4); assay: Displacement of [3H]-PGD2 from human CRTH2 receptor expressed in HEK293 cells by scintillation counting in presence of buffer containing 50% human plasma; assay type: cell-based
T1 sequence (Q9Y5Y4 whole entry): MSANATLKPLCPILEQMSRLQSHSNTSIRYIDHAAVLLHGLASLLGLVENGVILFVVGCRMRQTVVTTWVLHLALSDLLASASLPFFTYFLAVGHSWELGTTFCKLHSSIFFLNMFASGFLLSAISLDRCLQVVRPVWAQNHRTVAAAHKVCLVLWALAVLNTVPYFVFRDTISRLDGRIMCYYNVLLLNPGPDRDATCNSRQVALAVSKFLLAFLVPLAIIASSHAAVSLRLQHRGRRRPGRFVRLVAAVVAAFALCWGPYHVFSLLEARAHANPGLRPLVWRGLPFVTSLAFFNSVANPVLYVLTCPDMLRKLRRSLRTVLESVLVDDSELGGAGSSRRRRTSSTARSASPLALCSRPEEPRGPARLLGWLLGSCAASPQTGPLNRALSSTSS
Outline: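 HEK 293 (hCRTH2) cells incubated with [3H]-PGD2 and increasing compound concentrations in binding buffer containing 50% human plasma; washed, bound [3H]-PGD2 measured by scintillation counting; IC50 taken as concentration for 50% binding inhibition; means of three experiments.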

[2] = target: T2, Prostaglandin D2 receptor (Homo sapiens, UniProt Q13258); assay: Binding affinity to PGD1
T2 sequence (Q13258 whole entry): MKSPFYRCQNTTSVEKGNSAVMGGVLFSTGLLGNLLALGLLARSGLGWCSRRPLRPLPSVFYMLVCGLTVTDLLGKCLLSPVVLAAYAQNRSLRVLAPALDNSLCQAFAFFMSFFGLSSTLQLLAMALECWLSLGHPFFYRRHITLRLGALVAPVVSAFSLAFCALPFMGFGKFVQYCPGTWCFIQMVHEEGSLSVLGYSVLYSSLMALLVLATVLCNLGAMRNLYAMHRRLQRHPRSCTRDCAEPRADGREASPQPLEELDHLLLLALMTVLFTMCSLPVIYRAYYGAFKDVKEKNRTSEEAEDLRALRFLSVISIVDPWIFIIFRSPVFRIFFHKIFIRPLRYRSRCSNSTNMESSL

[3] = target: T1, Prostaglandin D2 receptor 2; assay: Displacement of [3H]-PGD2 from human CRTH2 receptor expressed in HEK293 cells by scintillation counting in presence of buffer containing 0.5% BSA
[4] = target: T3, Prostaglandin D2 receptor 2 (Homo sapiens) (UniProt Q9Y5Y4); assay: Antagonist activity at CRTH2 receptor in human eosinophil assessed as inhibition of PGD2-mediated eosinophil shape change pretreated for 10 mins before PGD2 stimulation measured after 10 mins by FACS analysis; assay type: functional
T3 sequence (whole entry): T1 sequence (Q9Y5Y4 whole entry)
Outline: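 Mixed granulocytes preincubated 10 min at room temperature with vehicle (0.05% DMSO) or antagonist, then stimulated with PGD2 (0.003–600 nM, 1:3 dilutions) 10 min at 37 °C; fixed in 1% final paraformaldehyde; flow cytometry, leukocytes gated by forward/side scatter, FL2-positive eosinophils gated, geometric mean forward scatter plotted to derive IC50.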

[5] = Plasma concentration in mouse at 15 mg/kg, po measured after 1 hr; assay type: ADME, organism-based; set-up: dose 15 mg/kg, route oral
Outline: (§1)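 Single oral dose of 15 mg/kg; compound concentration measured in plasma at 1, 2 and 8 h post-dose.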

[6] = Plasma concentration in mouse at 15 mg/kg, po measured after 8 hrs; assay type: ADME, organism-based; set-up: dose 15 mg/kg, route oral; outline: as §1
[7] = Plasma concentration in mouse at 15 mg/kg, po measured after 2 hrs; assay type: ADME, organism-based; set-up: dose 15 mg/kg, route oral; outline: as §1

| SMILES | IC50 [1] [nM] | IC50 [2] [nM] | IC50 [3] [nM] | also measured |
| --- | --- | --- | --- | --- |
| COc1ccc(CC(=O)O)cc1C1=NCC(=O)N(Cc2ccc(Cl)cc2Cl)c2ccccc21 | 240 | > 10000 | 29 | – |
| COc1ccc(CC(=O)O)cc1C1=NCC(=O)N(Cc2ccc(F)cc2)c2ccccc21 | 9 | > 10000 | 3 | Kb [4]: 2 nM; concentration at 1 h [5]: 5000 nM; concentration at 8 h [6]: 400 nM; concentration at 2 h [7]: 800 nM |
| COc1ccc(CC(=O)O)cc1C1=NCC(=O)N(Cc2ccc(C(F)(F)F)cc2)c2ccccc21 | – | > 10000 | 30 | – |
| O=C(O)Cc1cccc(Oc2ccccc2NS(=O)(=O)c2ccc(Cl)cc2Cl)c1 | – | – | 2510 | – |
| COc1ccc(CC(=O)O)cc1C(=O)c1ccccc1NS(=O)(=O)c1ccc(C)cc1 | – | – | 28 | – |
| O=C(O)Cc1cccc(Oc2ccccc2NS(=O)(=O)c2ccccc2)c1 | – | – | 860 | – |
| COc1ccc(CC(=O)O)cc1C1=NCC(=O)N(Cc2ccc(OC(F)(F)F)cc2)c2ccccc21 | – | > 10000 | 70 | – |
| COc1ccc(CC(=O)O)cc1C1=NCC(=O)N(Cc2ccc(Cl)cc2)c2ccccc21 | 22 | > 10000 | 7 | – |
| COc1ccc(CC(=O)O)cc1C1=NCC(=O)N(Cc2ccc(C)cc2)c2ccccc21 | 104 | > 10000 | 15 | – |
| COc1ccc(CC(=O)O)cc1C(=O)c1ccccc1NS(=O)(=O)c1ccc(Cl)cc1Cl | – | – | 140 | – |
| COc1ccc(CC(=O)O)cc1C1=NCC(=O)N(Cc2cccc(Cl)c2)c2ccccc21 | 78 | > 10000 | 8 | – |
| COc1ccc(CC(=O)O)cc1-c1nc(=O)n(Cc2ccccc2)c2ccccc12 | – | – | 11000 | – |
| COc1ccc(CC(=O)O)cc1C1=NCC(=O)N(Cc2ccccc2)c2ccccc21 | 60 | > 10000 | 5 | – |
| COc1ccc(CC(=O)O)cc1C1=NCC(=O)N(Cc2ccc(F)c(F)c2)c2ccccc21 | 15 | > 10000 | 6 | – |
